Source: ChEMBL document CHEMBL1121898, “Potential antiestrogens. Synthesis and evaluation of mammary tumor inhibiting activity of 1,2-dialkyl-1,2-bis(3'-hydroxyphenyl)ethanes” (1981)
One block for each compound: values may come before it. Calls of active or inactive are those of the source. The calls are words filed in the database; no cut-off is given here.

How the values were obtained:
MCF7 [1] = test: Inhibition of estrogen receptor positive MCF-7 cell proliferation as cell number after 10 days at 10e-6 M; type: functional, Homo sapiens
How it was run: (§1)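 MCF-7 cells were grown in McCoy's 5a medium with fetal bovine serum stripped by DCC (0.5 h, 45 °C). Compounds were dissolved in ethanol (final ≤0.5%) and diluted in complete medium. Cells were seeded at 5×10^4 cells/plate. On day 10, three replicate plates per group were counted by Coulter counter, three counts per plate. Percent T/C = test/control. In a retest, compounds were given at 10^-7 M with 17β-estradiol at 10^-7 or 10^-8 M.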

MCF7 [2] = test: Inhibition of estrogen receptor positive MCF-7 cell proliferation as percent treated/control cell number after 10 days at 10e-7 M; type: functional, Homo sapiens; how it was run: as §1
MCF7 [3] = test: Inhibition of estrogen receptor positive MCF-7 cell proliferation as cell number after 10 days at 10e-8 M; type: functional, Homo sapiens; how it was run: as §1
MCF7 [4] = test: Inhibition of estrogen receptor positive MCF-7 cell proliferation as percent treated/control cell number after 10 days at 10e-8 M; type: functional, Homo sapiens; how it was run: as §1
MCF7 [5] = test: Inhibition of estrogen receptor positive MCF-7 cell proliferation as cell number after 10 days at 10e-7 M; type: functional, Homo sapiens; how it was run: as §1
MCF7 [6] = test: Inhibition of estrogen receptor positive MCF-7 cell proliferation as percent treated/control cell number after 10 days at 10e-6 M; type: functional, Homo sapiens; how it was run: as §1
Mus musculus = species: Mus musculus; test: Vaginal cornification test in mice at 0.1 ug; cornified nonnucleated cells present (estrus); type: functional, organism-based
[7] = molecular target: T1, Estrogen receptor (Mus musculus) (UniProt O08537+P19785); test: Inhibitory activity in mouse uterine weight test at 100 ug; type: functional
T1 sequence (O08537 whole entry, looked up): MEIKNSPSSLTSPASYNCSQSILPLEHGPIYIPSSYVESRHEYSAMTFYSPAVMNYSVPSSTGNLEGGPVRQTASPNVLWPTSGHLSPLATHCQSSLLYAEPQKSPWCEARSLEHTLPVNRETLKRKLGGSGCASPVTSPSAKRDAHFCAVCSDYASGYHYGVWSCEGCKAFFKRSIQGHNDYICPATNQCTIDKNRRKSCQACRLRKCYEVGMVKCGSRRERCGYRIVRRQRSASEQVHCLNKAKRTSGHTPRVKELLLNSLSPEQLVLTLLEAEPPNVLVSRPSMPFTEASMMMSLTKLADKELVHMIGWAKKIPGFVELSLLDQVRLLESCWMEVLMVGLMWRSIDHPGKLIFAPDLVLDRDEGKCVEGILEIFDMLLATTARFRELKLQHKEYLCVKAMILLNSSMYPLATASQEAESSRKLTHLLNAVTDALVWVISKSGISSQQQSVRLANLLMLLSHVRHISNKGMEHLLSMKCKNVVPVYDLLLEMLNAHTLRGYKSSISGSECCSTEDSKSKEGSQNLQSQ
T1 sequence (P19785 whole entry, looked up): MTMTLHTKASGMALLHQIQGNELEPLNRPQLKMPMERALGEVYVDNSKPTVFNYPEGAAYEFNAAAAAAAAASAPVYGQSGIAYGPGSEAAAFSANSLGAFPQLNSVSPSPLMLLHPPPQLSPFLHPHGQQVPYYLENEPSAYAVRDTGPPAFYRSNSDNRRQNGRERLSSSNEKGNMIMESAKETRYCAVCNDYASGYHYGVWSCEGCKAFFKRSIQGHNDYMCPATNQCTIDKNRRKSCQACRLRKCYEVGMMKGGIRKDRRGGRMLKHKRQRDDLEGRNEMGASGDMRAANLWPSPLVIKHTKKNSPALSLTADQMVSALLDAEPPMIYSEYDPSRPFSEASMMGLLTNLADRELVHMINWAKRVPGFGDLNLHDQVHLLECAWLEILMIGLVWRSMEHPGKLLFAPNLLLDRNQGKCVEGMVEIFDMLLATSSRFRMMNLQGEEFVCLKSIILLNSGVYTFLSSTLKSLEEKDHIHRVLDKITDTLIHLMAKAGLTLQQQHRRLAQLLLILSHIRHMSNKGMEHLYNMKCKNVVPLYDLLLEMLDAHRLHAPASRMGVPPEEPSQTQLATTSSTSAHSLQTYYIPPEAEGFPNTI
How it was run: (§2)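 Antiuterotrophic (Dorfman) assay in immature 20-day-old female NMRI mice, groups of 10. Uterine growth was stimulated with estrone (0.1 μg) and the test compound was given alongside it, sc daily for 3 days in 0.1 mL olive oil. Uteri were taken 24 h after the last dose. Uterine weight is reported as means ± SD and inhibition as % of the estrone-stimulated response.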

[8] = molecular target: T1, Estrogen receptor (Mus musculus); test: Antiestrogenic activity in uterotrophic test in mice at 100 ug; type: functional
How it was run: (§3)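 Immature female NMRI mice, 20 days old (14.5 ± 1.2 g), randomly grouped 10 per group. Each received a daily sc injection for 3 days of 0.1 mL olive oil solution containing test compound, together with estrone to stimulate uterine growth. Uteri were removed 24 h after the last injection and weighed. Results are reported as % inhibition of the estrone-stimulated uterine weight gain, mean ± SD.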

[9] = molecular target: T1, Estrogen receptor (Mus musculus); test: Antiestrogenic activity in uterotrophic test in mice at 3.3 ug; type: functional; how it was run: as §3
[10] = molecular target: T1, Estrogen receptor (Mus musculus); test: Antiestrogenic activity in uterotrophic test in mice at 1000 ug; type: functional; how it was run: as §3
[11] = molecular target: T1, Estrogen receptor (Mus musculus); test: Antiestrogenic activity in uterotrophic test in mice at 0 ug; type: functional; how it was run: as §3
[12] = molecular target: T1, Estrogen receptor (Mus musculus); test: Inhibitory activity in mouse uterine weight test at 0.1 ug; type: functional; how it was run: as §2
[13] = molecular target: T1, Estrogen receptor (Mus musculus); test: Inhibitory activity in mouse uterine weight test at 1000 ug; type: functional; how it was run: as §2
[14] = tested on: Estrogen receptor (Bos taurus); test: Displacement of [3H]estradiol from calf estrogen receptor

Structure (SMILES): CC/C(=C(\c1ccccc1)c1ccc(OCCN(C)C)cc1)c1ccccc1 [TAMOXIFEN]
- Cell number (MCF7 [1]): 32900
- T/C (MCF7 [2]): 79%
- Cell number (MCF7 [3]): 38000
- T/C (MCF7 [4]): 87%
- Cell number (MCF7 [5]): 34600
- T/C (MCF7 [6]): 75%

Structure (SMILES): C[C@]12CC[C@@H]3c4ccc(O)cc4CC[C@H]3[C@@H]1CCC2=O
- Activity (Mus musculus): Active

- inhibition [7]: 15%
- Effect [8]: 34.2
- Effect [9]: 39.5
- Effect [10]: 34.6
- Effect [11]: 10.5
- inhibition [12]: 5%
- inhibition [13]: 14%
- Ka [14]: 3.3e+06 M⁻¹
Structure (SMILES): CCCCCC(c1cccc(O)c1)C(CCCCC)c1cccc(O)c1 (stereo not given)
